Experimental findings from ChEMBL document CHEMBL3352256 (J Med Chem, 2014) are described below.

A short description of assay [1]: Inhibition of HTLV-1 protease. Set-up: species or system Human T-cell leukemia virus type I.
The test system of assay [2] is Human T-cell leukemia virus type I. Kind of assay: Inhibition of HTLV-1 protease at 80 uM using (RE(Edans)TKVLVVQPK(Dabsyl)R) substrate by fluorescence-based assay. In outline:
(§1)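 HTLV-1 PR (aspartic protease, homodimer) activity was measured in a fluorescence-based assay. Inhibitors were tested at 80, 40 and 8 μM, and the read-out was percent inhibition. A percentage efficiency index (PEI) was then calculated from the percent inhibition value and the molecular weight.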

For assay [3] the test system is unchanged. Kind of assay: Inhibition of HTLV-1 protease at 8 uM using (RE(Edans)TKVLVVQPK(Dabsyl)R) substrate by fluorescence-based assay. In outline: as §1
Assay [4] shares this test system. Kind of assay: Inhibition of HTLV-1 protease at 40 uM using (RE(Edans)TKVLVVQPK(Dabsyl)R) substrate by fluorescence-based assay. In outline:
as §1

Where only a bound is given, the exact number is not on record here.

As for `CC(C)CN(C[C@@H](O)[C@H](Cc1ccccc1)NC(=O)O[C@H]1CCOC1)S(=O)(=O)c1ccc(N)cc1`, the Ki (as a rule, a dissociation constant, usually derived from enzyme kinetics or from competition with a known ligand) in assay [1] is greater than 20 µM.
Regarding `CC(C)(C)NC(=O)[C@@H]1CN(Cc2cccnc2)CCN1C[C@@H](O)C[C@@H](Cc1ccccc1)C(=O)N[C@H]1c2ccccc2C[C@H]1O`, the inhibition – broadly, the share of the control response that was lost under treatment – worked out at 95.4% in assay [2], 71.8% in assay [3] and 91.2% in assay [4]. The affinity in assay [1] corresponds to a Ki of 3.5 µM.
`Cc1c(O)cccc1C(=O)N[C@@H](CSc1ccccc1)[C@H](O)CN1C[C@H]2CCCC[C@H]2C[C@H]1C(=O)NC(C)(C)C`: in assay [1], the Ki is greater than 20 µM.
As for `CC(C)(C)NC(=O)[C@@H]1CNCCN1C[C@@H](O)C[C@@H](Cc1ccccc1)C(=O)N[C@H]1c2ccccc2C[C@H]1O`, the inhibition was determined as 60.8% in assay [2], 16.8% in assay [3] and 45.1% in assay [4].
With `CC(C)(C)NC(=O)[C@@H]1C[C@@H]2CCCC[C@@H]2CN1C[C@@H](O)[C@H](Cc1ccccc1)NC(=O)[C@H](CC(N)=O)NC(=O)c1ccc2ccccc2n1`, the Ki in assay [1] was greater than 20 µM.
